Experimental data reported in ChEMBL document CHEMBL3243963, “Drugs derived from cannabinoids. 7. Tachycardia and analgesia structure-activity relationships in delta9-tetrahydrocannabinol and some synthetic analogues” (J Med Chem, 1978).

Legend:
Rattus norvegicus = experiment: Toxicity in ip dosed Wistar rat assessed as tachycardia; type: organism-based; conditions: in vivo
In short: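 Conscious rats on a warming plate, with rectal temperature kept below 39 °C. Heart rate taken from tail pulse sound (piezo contact microphone, tachograph). Agents given ip in absolute ethanol or distilled water according to solubility. Maximum heart-rate increase plotted against log dose. ED50 with 95% confidence limits by computerized Litchfield–Wilcoxon. Five, six or twelve rats per dose depending on compound.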

Mus musculus [1] = experiment: Analgesic activity in po dosed mouse by anti-writhing test; type: functional
In short: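 Mouse antiwrithing test after oral dosing, five mice per dose. ED50 (half-maximal effect dose) with 95% confidence limits by computerized modification of Litchfield–Wilcoxon.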

Mus musculus [2] = experiment: Analgesic activity in po dosed mouse by hot plate test; type: functional
In short: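 Mouse hot-plate antinociception after oral dosing, ten mice per dose. ED50 with 95% confidence limits by computerized Litchfield–Wilcoxon method.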

Row | SMILES | Activity (Rattus norvegicus) | ED50 (Rattus norvegicus) | ED50 (Mus musculus [1]) | ED50 (Mus musculus [2])
1 | C#CCN1CCC2=C(C1)c1c(OC(=O)C(C)CCN3CCCCC3C)cc(C(C)C(C)CCCCC)cc1OC2(C)C.Cl (stereo unspecified) | Dose-dependent effect | 0.53 mg/kg | 7.3 mg/kg | 3.8 mg/kg
2 | Br.CCCCCc1cc(OC(=O)CCCN2CCOCC2)c2c(c1)OC(C)(C)[C@@H]1CCC(C)=C[C@@H]21 | Dose-dependent effect | 0.092 mg/kg | > 40 mg/kg | 168 mg/kg
3 | CCCCCC(C)C(C)c1cc(OC(=O)CCCN2CCCCC2)c2c(c1)OC(C)(C)C1=C2CC(C)CC1.Cl (stereo unspecified) | Dose-dependent effect | 1.92 mg/kg | 25.9 mg/kg | 15 mg/kg
4 | Br.CCCCCC(C)C(C)c1cc(OC(=O)CCCN2CCOCC2)c2c(c1)OC(C)(C)C1=C2CC(C)CC1 (stereo unspecified) | Dose-dependent effect | 2.13 mg/kg | 2.3 mg/kg | 0.5 mg/kg
5 | C#CCN1CCC2=C(C1)c1c(OC(=O)C(C)CCN3CCCCC3)cc(C(C)C(C)CCCCC)cc1OC2(C)C.Cl (stereo unspecified) | Dose-dependent effect | 0.4 mg/kg | 12.2 mg/kg | 4.6 mg/kg
6 | C#CCN1CCC2=C(C1)c1c(O)cc(C(C)C(C)CCCCC)cc1OC2(C)C (stereo unspecified) | Dose-dependent effect | 0.061 mg/kg | 4.3 mg/kg | 7.7 mg/kg
7 | CCCCCC(C)C(C)c1cc(O)c2c(c1)OC(C)(C)C1=C2CC(C)CC1 (mixture of isomers) | Dose-dependent effect | 0.31 mg/kg | 3 mg/kg | 9.3 mg/kg
8 | CCCCCc1cc(O)c2c(c1)OC(C)(C)[C@@H]1CCC(C)=C[C@@H]21 [DRONABINOL] | Dose-dependent effect | 0.062 mg/kg | 43 mg/kg | > 100 mg/kg
9 | C#CCN1CCC2=C(C1)c1c(OC(=O)CCCN3CCCCC3)cc(C(C)C(C)CCCCC)cc1OC2(C)C.Cl (stereo unspecified) [NABITAN HYDROCHLORIDE] | Dose-dependent effect | 0.11 mg/kg | 12 mg/kg | 5.3 mg/kg
